Data: ChEMBL document CHEMBL4680287, “Ibrexafungerp: An orally active β-1,3-glucan synthesis inhibitor” (Bioorg Med Chem Lett, 2021)

Tests used:
Aspergillus fumigatus [1] = test: Antifungal activity against Aspergillus fumigatus MF5668 infected in DBA/2N mouse assessed as mouse survival at 1.56 mg/kg, ip bid administered for 7 days starting from 15 to 30 mins post infection and measured up to 21 days relative to control; format: functional; settings: 168 h, time 7 day
Summary of the method: (§1)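 DBA/2N mice were infected IV with A. fumigatus MF5668 (6.7 x 10^5 CFU/mouse) and treated IP bid for 7 days. Percent survival per dose group was scored at the end of the 21-day survival model and compared with the sham-treated control group.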

[2] = Clearance in mouse; format: ADME, organism-based; settings: in vivo
Aspergillus fumigatus [3] = test: Antifungal activity against Aspergillus fumigatus MF5668 infected in DBA/2N mouse assessed as mean survival time at 12.5 mg/kg, ip bid administered for 7 days starting from 15 to 30 mins post infection and measured up to 21 days; format: functional; settings: time 7 day
Summary of the method: (§2)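 DBA/2N mice were challenged IV with A. fumigatus MF5668 at 6.7 x 10^5 CFU/mouse, then dosed IP twice daily for 7 days. Survival was followed over a 21-day model, and mean survival time in days was recorded per dose group. A sham-treated control group was run alongside.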

Aspergillus fumigatus [4] = test: Antifungal activity against Aspergillus fumigatus MF5668 infected in DBA/2N mouse assessed as mouse survival at 3.125 mg/kg, ip bid administered for 7 days starting from 15 to 30 mins post infection and measured up to 21 days relative to control; format: functional; settings: 168 h, time 7 day; summary of the method: as §1
Candida albicans [5] = test: Antifungal activity against Candida albicans MY1055 infected in DBA/2 mouse model of disseminated candidiasis assessed as reduction in fungal burden in kidney by measuring log change in colony forming units at 12.5 mg/kg, po bid for 7 days by TOKA; format: functional; settings: time 7 day
Summary of the method: (§3)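 Murine disseminated candidiasis model (TOKA) in mice challenged with C. albicans MY1055 at 2.44 x 10^4 CFU/mouse. Dosed PO, or IP where stated. Kidneys collected aseptically 7 days after challenge and CFUs/g counted. Change in log CFU/g is relative to sham-treated controls; significance by two-tailed t test. Clearance is the percentage of kidneys below the detection limit.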

Aspergillus fumigatus [6] = test: Antifungal activity against Aspergillus fumigatus MF5668 assessed inhibition of fungal growth by measuring morphological changes measured after 24 hrs by microscopy; format: functional; settings: read-out: MEC
Summary of the method: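 Microdilution per CLSI protocols in RPMI medium. Read-out is the minimum effective concentration (MEC). Run without serum and with 50% human serum.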

[7] = Inhibition of beta-1,3-glucan synthase in Candida albicans MY1055 microsomal membrane assessed as inhibition of TCA-insoluble material formation using UDP-[3H]-glucose as substrate incubated for 2 hrs in presence of GTP by radioactivity-based assay; format: microsomes, Microsome
Summary of the method: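 GS IC50 measured using Candida albicans MY1055 microsomal membrane fragments as the enzyme source.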

Aspergillus fumigatus [8] = test: Antifungal activity against Aspergillus fumigatus MF5668 infected in DBA/2N mouse assessed as mean survival time at 3.125 mg/kg, ip bid administered for 7 days starting from 15 to 30 mins post infection and measured up to 21 days; format: functional; settings: time 7 day; summary of the method: as §2
[9] = Oral bioavailability in rhesus monkey; format: ADME, organism-based, Macaca mulatta; settings: in vivo
Summary of the method: (§4)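 Oral bioavailability calculated as oral AUC normalized to the IV dose, divided by the IV AUC.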

Aspergillus fumigatus [10] = test: Antifungal activity against Aspergillus fumigatus MF5668 infected in DBA/2N mouse assessed as mean survival time at 1.56 mg/kg, ip bid administered for 7 days starting from 15 to 30 mins post infection and measured up to 21 days; format: functional; settings: time 7 day; summary of the method: as §2
[11] = Clearance in rhesus monkey; format: ADME, Macaca mulatta; settings: in vivo
Aspergillus fumigatus [12] = test: Antifungal activity against Aspergillus fumigatus MF5668 infected in DBA/2N mouse assessed as mouse survival at 6.25 mg/kg, ip bid administered for 7 days starting from 15 to 30 mins post infection and measured up to 21 days relative to control; format: functional; settings: 168 h, time 7 day; summary of the method: as §1
[13] = Oral bioavailability in dog; format: ADME, organism-based, Canis lupus familiaris; settings: in vivo; summary of the method: as §4
[14] = Half life in rat; format: ADME; settings: in vivo
[15] = Clearance in rat; format: ADME; settings: in vivo
Aspergillus fumigatus [16] = test: Antifungal activity against Aspergillus fumigatus MF5668 infected in DBA/2N mouse assessed as mouse survival at 12.5 mg/kg, ip bid administered for 7 days starting from 15 to 30 mins post infection and measured up to 21 days relative to control; format: functional; settings: 168 h, time 7 day; summary of the method: as §1
Aspergillus fumigatus [17] = test: Antifungal activity against Aspergillus fumigatus MF5668 infected in ip dosed DBA/2N mouse assessed as 50% mouse survival administered bid administered for 7 days starting from 15 to 30 mins post infection and measured up to 21 days; settings: 168 h
Candida albicans [18] = test: Antifungal activity against Candida albicans MY1055 infected in DBA/2 mouse model of disseminated candidiasis assessed as reduction in fungal burden in kidney by measuring log change in colony forming units at 6.25 mg/kg, po bid for 7 days by TOKA; format: functional; settings: time 7 day; summary of the method: as §3
Candida albicans [19] = test: Antifungal activity against Candida albicans MY1055 infected in ip dosed DBA/2 mouse model of disseminated candidiasis assessed as reduction in fungal burden in kidney administered bid for 7 days by TOKA; format: functional; settings: 168 h, time 7 day; summary of the method: as §3
Candida albicans [20] = test: Antifungal activity against Candida albicans MY1055 infected in DBA/2 mouse model of disseminated candidiasis assessed as reduction in fungal burden in kidney by measuring log change in colony forming units at 12.5 mg/kg, ip bid for 7 days by TOKA; format: functional; settings: time 7 day; summary of the method: as §3
[21] = Dose normalized AUC in po dosed mouse; format: ADME, organism-based; settings: in vivo
Aspergillus fumigatus [22] = test: Antifungal activity against Aspergillus fumigatus MF5668 infected in DBA/2N mouse assessed as mean survival time at 6.25 mg/kg, ip bid administered for 7 days starting from 15 to 30 mins post infection and measured up to 21 days; format: functional; settings: time 7 day; summary of the method: as §2
[23] = Clearance in dog; format: ADME, Canis lupus familiaris; settings: in vivo
[24] = Half life in mouse; format: ADME, organism-based; settings: in vivo
Aspergillus fumigatus [25] = test: Antifungal activity against Aspergillus fumigatus MF5668 infected in ip dosed DBA/2N mouse assessed as 90% mouse survival administered bid administered for 7 days starting from 15 to 30 mins post infection and measured up to 21 days; format: functional; settings: 168 h, time 7 day
Candida albicans [26] = test: Antifungal activity against Candida albicans MY1055 assessed as fungal growth inhibition measured after 24 hrs by liquid microdilution method; format: functional
Summary of the method: (§5)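 Broth microdilution per CLSI protocols in RPMI medium. Read-out is the MIC, the lowest concentration completely inhibiting fungal growth. Run without serum and with added serum.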

[27] = Dose normalized AUC in po dosed rat; format: ADME, organism-based; settings: in vivo
Candida albicans [28] = test: Antifungal activity against Candida albicans MY1055 assessed as fungal growth inhibition measured after 24 hrs in presence of 50% mouse serum by liquid microdilution method; format: functional; summary of the method: as §5
[29] = Dose normalized AUC in po dosed dog; format: ADME, organism-based, Canis lupus familiaris; settings: in vivo
[30] = Oral bioavailability in rat; format: ADME, organism-based; settings: in vivo; summary of the method: as §4
Candida albicans [31] = test: Antifungal activity against Candida albicans MY1055 infected in DBA/2 mouse model of disseminated candidiasis assessed as reduction in fungal burden in kidney by measuring log change in colony forming units at 25 mg/kg, po bid for 7 days by TOKA; format: functional; settings: time 7 day; summary of the method: as §3
[32] = Dose normalized AUC in po rhesus monkey; format: ADME, organism-based, Macaca mulatta; settings: in vivo
[33] = Oral bioavailability in mouse; format: ADME, organism-based; settings: in vivo; summary of the method: as §4
[34] = Half life in dog; format: ADME, Canis lupus familiaris; settings: in vivo
[35] = Half life in rhesus monkey; format: ADME, Macaca mulatta; settings: in vivo

Structure (SMILES): CC(C)[C@@H](C)[C@@]1(C)CC[C@]2(C)[C@H]3CC[C@@H]4[C@@]5(COC[C@@]4(C)[C@@H](OC[C@](C)(N)C(C)C)[C@H](n4ncnc4-c4ccncc4)C5)C3=CC[C@@]2(C)[C@@H]1C(=O)O
- survival at 1.56 mg/kg (Aspergillus fumigatus [1]): 0%
- clearance [2]: 17 mL/min/kg
- MST (Aspergillus fumigatus [3]): 14.7 days
- survival at 3.125 mg/kg (Aspergillus fumigatus [4]): 30%
- Activity (Candida albicans [5]): -2.9 deltalog10CFU
- minimal effective concentration (Aspergillus fumigatus [6]): < 0.03 µg/mL
- IC50 [7]: 0.002 µg/mL
- MST (Aspergillus fumigatus [8]): 10.7 days
- bioavailability [9]: 5%
- MST (Aspergillus fumigatus [10]): 4.2 days
- clearance [11]: 14 mL/min/kg
- survival at 6.25 mg/kg (Aspergillus fumigatus [12]): 40%
- bioavailability [13]: 21%
- half-life [14]: 3.9 h
- clearance [15]: 12 mL/min/kg
- survival at 12.5 mg/kg (Aspergillus fumigatus [16]): 60%
- ED50 (Aspergillus fumigatus [17]): 8.2 mg/kg
- Activity (Candida albicans [18]): -2.4 deltalog10CFU
- ED99 (Candida albicans [19]): 1.2 mg/kg
- Activity (Candida albicans [20]): -4.01 deltalog10CFU
- AUC/dose [21]: 0.42 µM·kg·h/mg
- MST (Aspergillus fumigatus [22]): 12.4 days
- clearance [23]: 6 mL/min/kg
- half-life [24]: 4.9 h
- ED90 (Aspergillus fumigatus [25]): 31 mg/kg
- MIC (Candida albicans [26]): < 0.03 µg/mL
- AUC/dose [27]: 0.56 µM·kg·h/mg
- MIC (Candida albicans [28]): 0.5 µg/mL
- AUC/dose [29]: 0.9 µM·kg·h/mg
- bioavailability [30]: 28%
- Activity (Candida albicans [31]): -4.5 deltalog10CFU
- AUC/dose [32]: 0.08 µM·kg·h/mg
- bioavailability [33]: 31%
- half-life [34]: 9 h
- half-life [35]: 6.1 h
